Assay results as given in ChEMBL document CHEMBL1122242, “Phenylenebis(oxy)bis[2,2-dimethylpentanoic acid]s: agents that elevate high-density lipoproteins” (1983).
Values joined by “and” are separate entries in the source; they are usually repeats but may differ in a detail not shown here. Equal values may be shown once.

Tests used:
Type in all cases: functional
Rattus norvegicus [1] = species: Rattus norvegicus; test: Hypolipidemic effects(liver weight) in male rats
Summary of the method: (§1)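 Male rats, 10 per group, fed 7 days on chow with 10% fat (5.5% added peanut oil), 1.5% cholesterol and 0.1% cholic acid. Oral gavage on days 4-7 in 4% acacia, usually 50 mg/kg daily. Fasted overnight, killed day 8, atrial blood into EDTA. Plasma cholesterol, TG and HDL cholesterol (after MnCl2/heparin precipitation) by Autoanalyzer. % change vs controls, Student's t test.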

Rattus norvegicus [2] = species: Rattus norvegicus; test: Hypolipidemic effects(plasma TG) in male rats; summary of the method: as §1
Rattus norvegicus [3] = species: Rattus norvegicus; test: Hypolipidemic effects(plasma cholesterol) in male rats; summary of the method: as §1
Rattus norvegicus [4] = test: Hypolipidemic effects (high-density lipoprotein (HDL) cholesterol) in male rats; Compound was screening orally at 50 mg/Kg; summary of the method: as §1
Rattus norvegicus [5] = test: Hypolipidemic effects (low-density lipoprotein (LDL) cholesterol) in male rats;Compound was screening orally at 50 mg/Kg; summary of the method: as §1
Rattus norvegicus [6] = test: Hypolipidemic effects(plasma cholesterol) in male rats at 12.50 mg/kg; conditions: dose 12.5 mg/kg
Summary of the method: (§2)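 Head-to-head oral dosing at 12.5, 25 and 50 mg/kg daily […] in male rats kept on a high lipid diet, alongside gemfibrozil reference. Plasma lipid fractions and liver weight expressed as % change vs controls.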

Rattus norvegicus [7] = test: Hypolipidemic effects(liver weight) in male rats at 25 mg/kg; summary of the method: as §2
Rattus norvegicus [8] = test: Hypolipidemic effects as the ratio of (HDL/LDL) in male rats at dose 12.5 mg/kg.
Summary of the method: (§3)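 Male rats on a high lipid diet, dosed orally […] at 12.5, 25 or 50 mg/kg, with gemfibrozil reference. HDL/LDL (VLDL included) ratio from densitometry of polyacrylamide gel electrophoresis patterns of plasma. Expressed as % change vs controls.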

Rattus norvegicus [9] = test: Hypolipidemic effects (high-density lipoprotein (HDL) cholesterol) in male rats at 50 mg/kg orally; conditions: route oral; summary of the method: as §2
Rattus norvegicus [10] = test: Hypolipidemic effects as the ratio of (HDL/LDL) in male rats at dose 25 mg/kg.; summary of the method: as §3
Rattus norvegicus [11] = test: Hypolipidemic effects(plasma cholesterol) in male rats at 25 mg/kg; summary of the method: as §2
Rattus norvegicus [12] = test: Hypolipidemic effects (high-density lipoprotein (HDL) cholesterol) in male rats at 50 mg/kg; summary of the method: as §2
Rattus norvegicus [13] = test: Hypolipidemic effects (high-density lipoprotein (HDL) cholesterol) in male rats at 12.50 mg/kg; conditions: dose 12.5 mg/kg; summary of the method: as §2
Rattus norvegicus [14] = test: Hypolipidemic effects as the ratio of (HDL/LDL) in male rats at dose 50 mg/kg.; summary of the method: as §3
Rattus norvegicus [15] = test: Hypolipidemic effects (Low-density lipoprotein (LDL) cholesterol) in male rats at 12.50 mg/kg; conditions: dose 12.5 mg/kg; summary of the method: as §2
Rattus norvegicus [16] = test: Hypolipidemic effects(plasma TG) in male rats at 50 mg/kg; summary of the method: as §2
Rattus norvegicus [17] = test: Hypolipidemic effects(plasma TG) in male rats at 25 mg/kg; summary of the method: as §2
Rattus norvegicus [18] = test: Hypolipidemic effects(liver weight) in male rats at 50 mg/kg; summary of the method: as §2
Rattus norvegicus [19] = test: Hypolipidemic effects(plasma cholesterol) in male rats at 50 mg/kg; summary of the method: as §2
Rattus norvegicus [20] = test: Hypolipidemic effects (high-density lipoprotein (HDL) cholesterol) in male rats at 25 mg/kg; summary of the method: as §2
Rattus norvegicus [21] = test: Hypolipidemic effects(plasma TG) in male rats at 12.50 mg/kg; conditions: dose 12.5 mg/kg; summary of the method: as §2
Rattus norvegicus [22] = test: Hypolipidemic effects(liver weight) in male rats at 12.50 mg/kg; conditions: dose 12.5 mg/kg; summary of the method: as §2
Rattus norvegicus [23] = test: Hypolipidemic effects (Low-density lipoprotein (LDL) cholesterol) in male rats at 25 mg/kg; summary of the method: as §2
Rattus norvegicus [24] = test: Hypolipidemic effects (Low-density lipoprotein (LDL) cholesterol) in male rats at 50 mg/kg; Compound was screening orally at 50 mg/Kg; summary of the method: as §1
Rattus norvegicus [25] = test: Hypolipidemic effects (high-density lipoprotein (HDL) cholesterol) in male rats at 50 mg/kg; Compound was screening orally at 50 mg/Kg; summary of the method: as §1
Rattus norvegicus [26] = test: Hypolipidemic effects (Low-density lipoprotein (LDL) cholesterol) in male rats at 50 mg/kg; summary of the method: as §2
Rattus norvegicus [27] = test: Hypolipidemic effects (high-density lipoprotein (HDL) cholesterol) in male rats at 12.5 mg/kg; summary of the method: as §2
Rattus norvegicus [28] = test: Hypolipidemic effects (Low-density lipoprotein (LDL) cholesterol) in male rats at a dose of 50 mg/kg; Compound was screening orally at 50 mg/Kg; summary of the method: as §1
Rattus norvegicus [29] = test: Hypolipidemic effects(plasma TG) in male rats at a dose of 50 mg/kg; summary of the method: as §1
Rattus norvegicus [30] = test: Hypolipidemic effects (high-density lipoprotein (HDL) cholesterol) in male rats at a dose of 50 mg/kg; Compound was screening orally at 50 mg/Kg; summary of the method: as §1
Rattus norvegicus [31] = test: Hypolipidemic effects(liver weight) in male rats at 12.5 mg/kg; summary of the method: as §2
Rattus norvegicus [32] = test: Hypolipidemic effects(plasma cholesterol) in male rats at a dose of 50 mg/kg; summary of the method: as §1

SMILES	Change (Rattus norvegicus [1])	Change (Rattus norvegicus [2])	Change (Rattus norvegicus [3])	Change (Rattus norvegicus [4])	Change (Rattus norvegicus [5])	Change (Rattus norvegicus [6])	Change (Rattus norvegicus [7])	Change (Rattus norvegicus [8])	Change (Rattus norvegicus [10])	Change (Rattus norvegicus [11])	Change (Rattus norvegicus [13])	Change (Rattus norvegicus [14])	Change (Rattus norvegicus [15])	Change (Rattus norvegicus [16])	Change (Rattus norvegicus [17])	Change (Rattus norvegicus [18])	Change (Rattus norvegicus [19])	Change (Rattus norvegicus [20])	Change (Rattus norvegicus [21])	Change (Rattus norvegicus [22])	other results
COC(=O)C(C)(C)CCCOc1cccc(OCCCC(C)(C)C(=O)OC)c1N	8%	-41%	-37%	46%	-42%	–	–	–	–	–	–	–	–	–	–	–	–	–	–	–	–
CC(C)(CCCCOc1ccc(OCCCCC(C)(C)C(=O)O)cc1)C(=O)O	–	–	–	–	–	-33%	14%	180%	339%	-35%	81%	1722%	-40%	-20%	0%	36%	0%	227%	-16%	4%	Change (Rattus norvegicus [9]): 1477%; Change (Rattus norvegicus [12]): 1477%; Change (Rattus norvegicus [23]): -50%
CC(C)(CCCOc1ccc(OCCCC(C)(C)C(=O)O)c(-c2ccc(Cl)cc2)c1)C(=O)O	17%	-29%	-47%	224%	-78%	–	–	–	–	–	–	–	–	–	–	–	–	–	–	–	–
CC(C)(CCCOc1ccc(OCCCC(C)(C)C(=O)O)c(Cl)c1)C(=O)O	–	–	–	–	–	-65%	18%	242%	493%	-60%	94%	1445%	-74%	0%	-31%	38%	-53%	206%	-28%	8%	Change (Rattus norvegicus [24]): -62%; Change (Rattus norvegicus [25]): 753%; Change (Rattus norvegicus [12]): 753%; Change (Rattus norvegicus [26]): -62%; Change (Rattus norvegicus [23]): -77%
CC(O)c1cc(OCCCC(C)(C)C(=O)O)ccc1OCCCC(C)(C)C(=O)O (centres undefined)	12%	0%	-27%	525%	-70%	–	–	–	–	–	–	–	–	–	–	–	–	–	–	–	–
CC(C)(CO)CCCCOc1ccc(OCCCCC(C)(C)CO)cc1	30%	0%	0%	907%	-54%	–	–	–	–	–	–	–	–	–	–	–	–	–	–	–	–
CC(C)(CCCOc1ccc(OCCCC(C)(C)C(=O)O)c(-c2ccccc2)c1)C(=O)O	–	–	–	–	–	-53%	22%	945%	1798%	-52%	518%	2432%	-78%	31%	82%	34%	-27%	741%	32%	13%	Change (Rattus norvegicus [24]): -85%; Change (Rattus norvegicus [25]): 1410%; Change (Rattus norvegicus [23]): -72%
CC(C)(CCCOc1ccc(C(=O)c2ccccc2)c(OCCCC(C)(C)C(=O)O)c1)C(=O)O	11%	57%	0%	169%	-10%	–	–	–	–	–	–	–	–	–	–	–	–	–	–	–	–
Cc1ccc(C)c(OCCCC(C)(C)C(=O)O)c1 [GEMFIBROZIL]	–	–	–	–	–	0%	–	–	–	–	134%	–	-16%	–	–	–	–	–	45%	7%	Change (Rattus norvegicus [7]; 25 mg/kg): 10% and 8% and 9% and 11%; Change (Rattus norvegicus [27]): 88% and 134% and 116% and 133%; Change (Rattus norvegicus [8]; 12.5 mg/kg): 98% [middle of 5 runs]; Change (Rattus norvegicus [28]): -32%; Change (Rattus norvegicus [10]; 25 mg/kg): 214% [middle of 5 runs]; Change (Rattus norvegicus [12]; 50 mg/kg): 498% and 306%; Change (Rattus norvegicus [14]; 50 mg/kg): 364% and 594% and 405%; Change (Rattus norvegicus [29]): 233%; Change (Rattus norvegicus [16]; 50 mg/kg): 57% and 69%; Change (Rattus norvegicus [26]): -42%; Change (Rattus norvegicus [17]; 25 mg/kg): 64% [middle of 5 runs]; Change (Rattus norvegicus [18]; 50 mg/kg): 17% and 26% and 13%; Change (Rattus norvegicus [19]; 50 mg/kg): -26% and -29%; Change (Rattus norvegicus [20]; 25 mg/kg): 215% and 257% and 171% and 236% and 246%; Change (Rattus norvegicus [30]): 339%; Change (Rattus norvegicus [31]): 7% and 4%; Change (Rattus norvegicus [32]): 0%; Change (Rattus norvegicus [23]; 25 mg/kg): -22% [middle of 4 runs]
